Measured values: ChEMBL document CHEMBL5058577, “EUbOPEN Chemogenomics Library 2 (Multiplex)” (2022)

System: Fibroblast
Test: Multiplex assay against human fibroblast
Format: toxicity, cell-based
Method in brief: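 Compound was added to live cells that had been stained at seeding with Hoechst33342, BioTracker Green Microtubule Cytoskeleton Dye, MitoTracker Red and Annexin V Alexa Fluor 680, and imaging followed on a CQ1 microscope at 37°C and 5% CO2. CellPathfinder machine-learning gating divided cells into Hoechst high-intensity objects or normal cells, normal cells into healthy, pyknosed or fragmented nuclei, and pyknosed cells into mitotic or apoptotic. Tubulin, mitochondrial-mass and membrane-permeability phenotypes are per cents of healthy-nucleus cells.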

[1] = 12 h, 1 µM, compound concentration 1 uM, replicate 1
[2] = 12 h, 1 µM, compound concentration 1 uM, replicate 2
[3] = 12 h, 10 µM, compound concentration 10 uM, replicate 1
[4] = 12 h, 10 µM, compound concentration 10 uM, replicate 2
[5] = 24 h, 1 µM, compound concentration 1 uM, replicate 1
[6] = 24 h, 1 µM, compound concentration 1 uM, replicate 2
[7] = 24 h, 10 µM, compound concentration 10 uM, replicate 1
[8] = 24 h, 10 µM, compound concentration 10 uM, replicate 2
[9] = 48 h, 1 µM, compound concentration 1 uM, replicate 1
[10] = 48 h, 1 µM, compound concentration 1 uM, replicate 2
[11] = 48 h, 10 µM, compound concentration 10 uM, replicate 1
[12] = 48 h, 10 µM, compound concentration 10 uM, replicate 2

Cc1onc(-c2ccccc2Cl)c1C(=O)N(C)c1ccc(Cl)cc1
Population Apoptotic (%) [1]: 60%
Population Fragmented Nuclei (%) [1]: 17%
Population Healthy Nuclei (%) [1]: 68%
Population Hoechst High Intensity Objects (%) [1]: 7%
Population Membrane Permeable-Phenotype (%) [1]: 0%
Population Mitochondria Different-Phenotype (%) [1]: 7%
Population Mitotic Cells (%) [1]: 39%
Population Normal (%) [1]: 92%
Population Pyknosed Nuclei (%) [1]: 13%
Population Tubulin-Different-Phenotype (%) [1]: 23%
Total Cell Count [1]: 178
Population Apoptotic (%) [2]: 35%
Population Fragmented Nuclei (%) [2]: 22%
Population Healthy Nuclei (%) [2]: 50%
Population Hoechst High Intensity Objects (%) [2]: 9%
Population Membrane Permeable-Phenotype (%) [2]: 6%
Population Mitochondria Different-Phenotype (%) [2]: 8%
Population Mitotic Cells (%) [2]: 65%
Population Normal (%) [2]: 90%
Population Pyknosed Nuclei (%) [2]: 27%
Population Tubulin-Different-Phenotype (%) [2]: 63%
Total Cell Count [2]: 161
Population Apoptotic (%) [3]: 36%
Population Fragmented Nuclei (%) [3]: 16%
Population Healthy Nuclei (%) [3]: 70%
Population Hoechst High Intensity Objects (%) [3]: 2%
Population Membrane Permeable-Phenotype (%) [3]: 2%
Population Mitochondria Different-Phenotype (%) [3]: 6%
Population Mitotic Cells (%) [3]: 63%
Population Normal (%) [3]: 97%
Population Pyknosed Nuclei (%) [3]: 13%
Population Tubulin-Different-Phenotype (%) [3]: 29%
Total Cell Count [3]: 144
Population Apoptotic (%) [4]: 37%
Population Fragmented Nuclei (%) [4]: 24%
Population Healthy Nuclei (%) [4]: 48%
Population Hoechst High Intensity Objects (%) [4]: 3%
Population Membrane Permeable-Phenotype (%) [4]: 5%
Population Mitochondria Different-Phenotype (%) [4]: 11%
Population Mitotic Cells (%) [4]: 62%
Population Normal (%) [4]: 96%
Population Pyknosed Nuclei (%) [4]: 27%
Population Tubulin-Different-Phenotype (%) [4]: 64%
Total Cell Count [4]: 151
Population Apoptotic (%) [5]: 44%
Population Fragmented Nuclei (%) [5]: 18%
Population Healthy Nuclei (%) [5]: 65%
Population Hoechst High Intensity Objects (%) [5]: 7%
Population Membrane Permeable-Phenotype (%) [5]: 0%
Population Mitochondria Different-Phenotype (%) [5]: 1%
Population Mitotic Cells (%) [5]: 55%
Population Normal (%) [5]: 92%
Population Pyknosed Nuclei (%) [5]: 16%
Population Tubulin-Different-Phenotype (%) [5]: 16%
Total Cell Count [5]: 178
Population Apoptotic (%) [6]: 39%
Population Fragmented Nuclei (%) [6]: 22%
Population Healthy Nuclei (%) [6]: 54%
Population Hoechst High Intensity Objects (%) [6]: 12%
Population Membrane Permeable-Phenotype (%) [6]: 8%
Population Mitochondria Different-Phenotype (%) [6]: 4%
Population Mitotic Cells (%) [6]: 60%
Population Normal (%) [6]: 87%
Population Pyknosed Nuclei (%) [6]: 23%
Population Tubulin-Different-Phenotype (%) [6]: 56%
Total Cell Count [6]: 182
Population Apoptotic (%) [7]: 20%
Population Fragmented Nuclei (%) [7]: 16%
Population Healthy Nuclei (%) [7]: 76%
Population Hoechst High Intensity Objects (%) [7]: 2%
Population Membrane Permeable-Phenotype (%) [7]: 1%
Population Mitochondria Different-Phenotype (%) [7]: 4%
Population Mitotic Cells (%) [7]: 80%
Population Normal (%) [7]: 97%
Population Pyknosed Nuclei (%) [7]: 7%
Population Tubulin-Different-Phenotype (%) [7]: 32%
Total Cell Count [7]: 134
Population Apoptotic (%) [8]: 54%
Population Fragmented Nuclei (%) [8]: 21%
Population Healthy Nuclei (%) [8]: 55%
Population Hoechst High Intensity Objects (%) [8]: 4%
Population Membrane Permeable-Phenotype (%) [8]: 6%
Population Mitochondria Different-Phenotype (%) [8]: 6%
Population Mitotic Cells (%) [8]: 45%
Population Normal (%) [8]: 95%
Population Pyknosed Nuclei (%) [8]: 23%
Population Tubulin-Different-Phenotype (%) [8]: 59%
Total Cell Count [8]: 149
Population Apoptotic (%) [9]: 76%
Population Fragmented Nuclei (%) [9]: 26%
Population Healthy Nuclei (%) [9]: 62%
Population Hoechst High Intensity Objects (%) [9]: 9%
Population Membrane Permeable-Phenotype (%) [9]: 0%
Population Mitochondria Different-Phenotype (%) [9]: 1%
Population Mitotic Cells (%) [9]: 23%
Population Normal (%) [9]: 90%
Population Pyknosed Nuclei (%) [9]: 10%
Population Tubulin-Different-Phenotype (%) [9]: 22%
Total Cell Count [9]: 185
Population Apoptotic (%) [10]: 48%
Population Fragmented Nuclei (%) [10]: 28%
Population Healthy Nuclei (%) [10]: 54%
Population Hoechst High Intensity Objects (%) [10]: 11%
Population Membrane Permeable-Phenotype (%) [10]: 10%
Population Mitochondria Different-Phenotype (%) [10]: 6%
Population Mitotic Cells (%) [10]: 51%
Population Normal (%) [10]: 88%
Population Pyknosed Nuclei (%) [10]: 17%
Population Tubulin-Different-Phenotype (%) [10]: 51%
Total Cell Count [10]: 188
Population Apoptotic (%) [11]: 44%
Population Fragmented Nuclei (%) [11]: 25%
Population Healthy Nuclei (%) [11]: 68%
Population Hoechst High Intensity Objects (%) [11]: 4%
Population Membrane Permeable-Phenotype (%) [11]: 0%
Population Mitochondria Different-Phenotype (%) [11]: 3%
Population Mitotic Cells (%) [11]: 55%
Population Normal (%) [11]: 95%
Population Pyknosed Nuclei (%) [11]: 6%
Population Tubulin-Different-Phenotype (%) [11]: 34%
Total Cell Count [11]: 141
Population Apoptotic (%) [12]: 65%
Population Fragmented Nuclei (%) [12]: 31%
Population Healthy Nuclei (%) [12]: 55%
Population Hoechst High Intensity Objects (%) [12]: 1%
Population Membrane Permeable-Phenotype (%) [12]: 8%
Population Mitochondria Different-Phenotype (%) [12]: 6%
Population Mitotic Cells (%) [12]: 35%
Population Normal (%) [12]: 98%
Population Pyknosed Nuclei (%) [12]: 12%
Population Tubulin-Different-Phenotype (%) [12]: 53%
Total Cell Count [12]: 166
